We go through 8 compounds from ChEMBL document CHEMBL3813699, “Structure-Activity Relationships of a Diverse Class of Halogenated Phenazines That Targets Persistent, Antibiotic-Tolerant Bacterial Biofilms and Mycobacterium tuberculosis” (J Med Chem, 2016).

Structures are written as SMILES. In brackets after ≈: the same amount, converted by molar mass.

For orientation: IC50 means the concentration needed to halve the response being measured. One may read the MIC as the lowest concentration that inhibits growth of the organism.

One data set has as its system HeLa. Briefly: Cytotoxicity against human HeLa cells after 24 hrs by LDH release assay. In kind it is cell-based. The gist of the method: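 HeLa in DMEM + 10% FBS, 37 °C 5% CO2, at 70–80% confluence treated with 25, 50, 100 µM for 24 h; DMSO vehicle; Triton X-100 2% v/v max-LDH control, medium-only negative; supernatant with LDH reaction mix 30 min room temperature, stopped, absorbance 490 nm.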
(Release of lactate dehydrogenase indicates damage to the cell membrane.)

Data set [1] has as its system Enterococcus faecium. Briefly: Antibacterial activity against vancomycin-resistant Enterococcus faecium ATCC 700221 incubated for 16 to 18 hrs by broth microdilution method. In kind it is functional. On the technique in general: Dilution methods test growth across graded concentrations, often in twofold steps.
Data set [2] has as its system Staphylococcus aureus. Kind of data set: Antibiofilm activity against methicillin-resistant Staphylococcus aureus BAA-1707 assessed as biofilm eradication incubated for 24 hrs by CBD assay. It counts as functional. The conditions noted are these: for MBC: Staphylococcus aureus, BAA-1707, 24 h. In outline:
(§1)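 Calgary Biofilm Device: pegs inoculated with mid-log culture diluted 1,000-fold in TSB + 0.5% glucose, 24 h 37 °C; washed pegs challenged with 2-fold dilutions 24 h 37 °C; pegs moved to fresh TSBG 24 h; MBEC = lowest concentration leaving no turbidity; 2–6 independent experiments.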

Data set [3] deals with Mycobacterium tuberculosis. Kind of data set: Antibacterial activity against Mycobacterium tuberculosis H37Ra ATCC 25177 after 7 days by two-fold serial dilution method. It counts as functional. The note with it: H37Ra ATCC 25177, 168 h.
The nature of data set [4]: Induction of hemolysis in human RBC at 200 uM incubated for 1 hr. In kind it is cell-based, Erythrocyte. The conditions noted are these: red blood cells, read-out: Activity. In outline:
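Human RBCs (EDTA), washed three times in Tris-buffered saline pH 7.2; 2% hRBC with compound at final 200 µM, 1 h 37 °C; supernatant OD405; % hemolysis relative to DMSO (0%) and Triton X (100%).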

Data set [5] has as its system Staphylococcus aureus. Kind of data set: Antibacterial activity against methicillin-resistant Staphylococcus aureus clinical isolate 2 incubated for 16 to 18 hrs by broth microdilution method. It counts as functional.
In data set [6] the test system is Staphylococcus aureus. Briefly: Antibacterial activity against methicillin-resistant Staphylococcus aureus BAA-1707 incubated for 16 to 18 hrs by broth microdilution method. It counts as functional.
Data set [7] deals with Staphylococcus epidermidis. Briefly: Antibacterial activity against methicillin-resistant Staphylococcus epidermidis ATCC 35984 assessed as biofilm eradication incubated for 24 hrs by CBD assay. It counts as functional. The conditions noted are these: for MBC: Staphylococcus epidermidis, ATCC 35984, 24 h. The gist of the method:
as §1

Data set [8] has as its system Staphylococcus aureus. Kind of data set: Antibacterial activity against methicillin-resistant Staphylococcus aureus BAA-44 incubated for 16 to 18 hrs by broth microdilution method. In kind it is functional.
Data set [9] has as its system Staphylococcus epidermidis. Briefly: Antibacterial activity against Staphylococcus epidermidis ATCC 12228 incubated for 16 to 18 hrs by broth microdilution method. It counts as functional.
For data set [10], the system named is Enterococcus faecium. Briefly: Antibiofilm activity against […]-resistant Enterococcus faecium ATCC 700221 assessed as biofilm eradication incubated for 24 hrs by CBD assay. In kind it is functional. The conditions noted are these: for MBC: Enterococcus faecium, ATCC 700221, 24 h. The gist of the method: as §1
Data set [11] concerns Staphylococcus aureus. Briefly: Antibacterial activity against methicillin-resistant Staphylococcus aureus clinical isolate 2 incubated for 16 hrs by broth microdilution method in presence of tiron. In kind it is functional. The conditions noted are these: isolate 2, 16 h.
The test system of data set [12] is Staphylococcus aureus. Briefly: Antibacterial activity against methicillin-resistant Staphylococcus aureus clinical isolate 2 incubated for 16 hrs by broth microdilution method in presence of Fe2+. The conditions noted are these: isolate 2, 16 h. In kind it is functional.
The subject of data set [13] is Staphylococcus aureus. Kind of data set: Ratio of MIC for methicillin-resistant Staphylococcus aureus clinical isolate 2 in absence and presence of tiron. Details: scale not given here. It counts as functional.
Data set [14] has as its system Staphylococcus aureus. Kind of data set: Antibacterial activity against methicillin-resistant Staphylococcus aureus clinical isolate 2 incubated for 16 hrs by broth microdilution method. It counts as functional. The note with it: isolate 2, 16 h.
The subject of data set [15] is Staphylococcus aureus. Kind of data set: Antibacterial activity against methicillin-resistant Staphylococcus aureus clinical isolate 2 incubated for 16 hrs by broth microdilution method in presence of Cu2+. It counts as functional. The note with it: isolate 2, 16 h.
The test system of data set [16] is Staphylococcus aureus. Kind of data set: Ratio of MIC for methicillin-resistant Staphylococcus aureus clinical isolate 2 in absence and presence of Cu2+. It counts as functional.
Data set [17] relates to Staphylococcus epidermidis. Briefly: Antibacterial activity against methicillin-resistant Staphylococcus epidermidis ATCC 35984 incubated for 16 to 18 hrs by broth microdilution method. In kind it is functional.
Data set [18] deals with Staphylococcus aureus. Kind of data set: Antibiofilm activity against methicillin-resistant Staphylococcus aureus isolate 2 assessed as biofilm eradication incubated for 24 hrs by CBD assay. In kind it is functional. The note with it: for MBC: Staphylococcus aureus, isolate 2, 24 h. The gist of the method: as §1
Data set [19] concerns Staphylococcus aureus. Briefly: Antibacterial activity against Staphylococcus aureus ATCC 25923 incubated for 16 to 20 hrs by broth microdilution method. In kind it is functional.
Data set [20] concerns Staphylococcus epidermidis. Briefly: Antibacterial activity against Staphylococcus epidermidis ATCC 12228 incubated for 16 to 20 hrs by broth microdilution method. It counts as functional.
Data set [21] deals with Staphylococcus epidermidis. Briefly: Antibiofilm activity against methicillin-resistant Staphylococcus epidermidis ATCC 35984 assessed as reduction in persister cells level within biofilms MBEC incubated for 24 hrs by CBD assay. In kind it is functional. More on the design: scale not given: the % may be the effect or the level left. In outline:
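After CBD challenge and recovery, pegs sonicated 30 min in PBS and plated to count viable biofilm cells (CFU/mL) at and below MBEC.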

`Oc1c(Br)cc(Br)c2nc3cc(Br)c(Br)cc3nc12` returned an IC50 in the data set with HeLa above 100 µM. The minimal inhibitory concentration (MIC) against Enterococcus faecium [1] is 0.39 µM (≈ 0.2 µg/mL); in data set [3], above 50 µM; against Staphylococcus aureus [5], 6.25 µM (≈ 3.2 µg/mL); in the data set with Staphylococcus aureus [6] it was 12.5 µM (≈ 6.4 µg/mL); against Staphylococcus aureus [8], 25 µM (≈ 12.8 µg/mL); in data set [9], 0.08 µM (≈ 0.0409 µg/mL). Also, the MBEC in the data set on Staphylococcus aureus [2] worked out at 50 µM; in data set [7] it was 6.25 µM; in the data set with Enterococcus faecium [10], 0.39 µM. Further, the MBC with Staphylococcus aureus [2] worked out at 6.25 µM (≈ 3.2 µg/mL); in [7] it was 1.56 µM (≈ 0.798 µg/mL); in the data set with Enterococcus faecium [10], 0.39 µM (≈ 0.2 µg/mL). The hemolysis at 1 h, 200 µM in data set [4] was at most 1%.

Turning to `Oc1cccc2cccnc12` [OXYQUINOLINE], the MIC with Staphylococcus aureus [11] was above 100 µM; with Staphylococcus aureus [12], 6.25 µM; against Staphylococcus aureus [14] it was 6.25 µM (≈ 0.907 µg/mL); with Staphylococcus aureus [15], 3.13 µM. Moreover, the Ratio is 16 in the data set on Staphylococcus aureus [13] and below 2 in the data set on Staphylococcus aureus [16].

Regarding `CC(=O)NC[C@H]1CN(c2ccc(N3CCOCC3)c(F)c2)C(=O)O1` [LINEZOLID], the MIC against Enterococcus faecium [1] stood at 3.13 µM (≈ 1.06 µg/mL); with Staphylococcus aureus [12], 6.25 µM; in the data set with Staphylococcus aureus [5] it was 3.13 µM (≈ 1.06 µg/mL); in the data set with Staphylococcus aureus [14], 6.25 µM (≈ 2.11 µg/mL); in the data set on Staphylococcus aureus [6], 12.5 µM (≈ 4.22 µg/mL); in data set [17] it was 3.13 µM (≈ 1.06 µg/mL). The MBEC in the data set with Staphylococcus aureus [2] was above 2000 µM. In the data set with Staphylococcus aureus [2], the MBC is 31.3 µM (≈ 10.6 µg/mL). Besides, the hemolysis at 1 h, 200 µM in data set [4] was at most 1%.

As to `CCCCCCCCCC(=O)N[C@@H](Cc1c[nH]c2ccccc12)C(=O)N[C@@H](CC(N)=O)C(=O)N[C@@H](CC(=O)O)C(=O)N[C@@H]1C(=O)NCC(=O)N[C@@H](CCCN)C(=O)N[C@@H](CC(=O)O)C(=O)N[C@H](C)C(=O)N[C@@H](CC(=O)O)C(=O)NCC(=O)N[C@H](CO)C(=O)N[C@@H]([C@H](C)CC(=O)O)C(=O)N[C@@H](CC(=O)c2ccccc2N)C(=O)O[C@@H]1C` [DAPTOMYCIN], the MBEC with Staphylococcus aureus [2] and in the data set on Staphylococcus aureus [18] was above 2000 µM each time. The MBC with Staphylococcus aureus [2] came out at 125 µM (≈ 203 µg/mL); in the data set with Staphylococcus aureus [18], 62.5 µM (≈ 101 µg/mL). Moreover, the minimal inhibitory concentration (MIC) worked out at 6.25 µM with Staphylococcus aureus [12]; 6.25 µM (≈ 10.1 µg/mL) with Staphylococcus aureus [14]; 3.13 µM (≈ 5.07 µg/mL) in the data set with Staphylococcus aureus [6]; 12.5 µM with Staphylococcus aureus [15]; 18.8 µM (≈ 30.5 µg/mL) against Staphylococcus aureus [8]; 6.25 µM (≈ 10.1 µg/mL) in data set [9]. In addition, inhibition of growth in data set [17] (MIC) required 12.5 µM (≈ 20.3 µg/mL).

For `Oc1c(Br)ccc2nc3ccccc3nc12`, the MIC against Staphylococcus aureus [19] came out at 6.25 µM (≈ 1.72 µg/mL); in data set [20], 1.7 µg/mL (≈ 6.18 µM).

In the data set on HeLa, `Cc1nc2c(I)cc(I)c(O)c2nc1C` returned an IC50 above 100 µM. For the same compound, the minimal inhibitory concentration (MIC) in the data set on Enterococcus faecium [1] is 6.25 µM (≈ 2.66 µg/mL); in data set [3] it was above 50 µM; against Staphylococcus aureus [14], 1.17 µM (≈ 0.498 µg/mL); in [9] it was 2.35 µM (≈ 1 µg/mL). In addition, the hemolysis at 1 h, 200 µM in data set [4] came out at 1.2%. Besides, the MBEC in [7] amounted to 125 µM. Further, the MBC in data set [7] is 23.5 µM (≈ 10 µg/mL); in the data set with Staphylococcus aureus [18], 93.8 µM (≈ 40 µg/mL).

The compound `Oc1c(Br)cc(Br)c2nc3cc(Cl)c(Cl)cc3nc12` showed an IC50 in the data set on HeLa above 100 µM. Moreover, the MIC was 0.39 µM (≈ 0.165 µg/mL) with Enterococcus faecium [1]; 6.25 µM (≈ 2.64 µg/mL) in [3]; 25 µM (≈ 10.6 µg/mL) against Staphylococcus aureus [6]; 50 µM (≈ 21.1 µg/mL) against Staphylococcus aureus [8]; 0.08 µM (≈ 0.0338 µg/mL) in [9]; 0.3 µM (≈ 0.127 µg/mL) in data set [17]. For the same compound, the MBEC in the data set on Staphylococcus aureus [2] is 12.5 µM; in the data set on Enterococcus faecium [10], 0.39 µM. Further, the MBC in the data set on Staphylococcus aureus [2] came out at 6.25 µM (≈ 2.64 µg/mL); with Enterococcus faecium [10] it was 0.39 µM (≈ 0.165 µg/mL). In addition, in [4], the hemolysis at 1 h, 200 µM is at most 1%. The Activity in data set [21] is above 99.99%.

For `Oc1c(Cl)cc(Br)c2nc3cc(Br)c(Br)cc3nc12`, the IC50 with HeLa is above 100 µM. Further, the MIC is 0.2 µM in the data set with Staphylococcus aureus [11]; 0.39 µM (≈ 0.182 µg/mL) with Enterococcus faecium [1]; 12.5 µM (≈ 5.84 µg/mL) with Staphylococcus aureus [5]; 3.13 µM (≈ 1.46 µg/mL) against Staphylococcus aureus [14]; above 100 µM in the data set with Staphylococcus aureus [15]; 25 µM (≈ 11.7 µg/mL) in the data set with Staphylococcus aureus [8]. In addition, the MIC came out at 0.08 µM (≈ 0.0374 µg/mL) in [9] and 0.3 µM (≈ 0.14 µg/mL) in data set [17]. In addition, the hemolysis at 1 h, 200 µM in [4] is 2.1%. Besides, the results for the MBEC (in data set [7]; in the data set with Staphylococcus aureus [18]) were 3.13 µM and 25 µM, respectively. Besides, the values for the MBC (in data set [7]; with Staphylococcus aureus [18]) were 1.56 µM (≈ 0.729 µg/mL) and 25 µM (≈ 11.7 µg/mL), respectively.
